# Assay outcomes (PubChem)
# ALR H2O2 inh = human ALR oxidase inhibition via reduced H2O2 | P55789 | purified ALR, DTT oxidation, H2O2 HRP-luminol luminescence | inhibition, % (test concentration not listed) | AID 485317 | 3.8% of 290,000 active;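 active = mean replicate inhibition above about 79%, with every replicate also reaching it, limit read from the data; inconclusive = only one of the two criteria met; inactive = mean below limit and not every replicate reaching it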
# Arrestin-AP2 inh = inhibitors of human beta-arrestin and AP2 interaction | FITC-arrestin peptide / GST-AP2 beads, flow cytometry; AP2 beta2 appendage carries R879A mutation | inhibition, % at 10 µM | 0.31% of 340,000 active | AID 504490;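 active = inhibition above a set limit, near 3 SD of compounds lacking own fluorescence, cut at about 54% in these data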;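 also: plate controls were DMSO wells for no effect and 5 µM unlabelled arrestin peptide for full effect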
#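 System: GST-AP2 R879A glutathione beads | Also added: FITC-arrestin peptide, 50 nM | Times: 12 min plus 1 h, RT | Signal: Bead flow cytometry, FITC channel | Buffer or medium: PBS with 0.05% Tween 20 and 0.1% BSA | Read-out basis: Percent drop in bead-associated FITC signal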
# PolyA inhibitor = yeast polyadenylation inhibition | S. cerevisiae SKY197-pL101 polyadenylation reporter, beta-gal luminescence; efflux-impaired pdr1/pdr3 knockout yeast; score 100 = 6 SD above DMSO | activity score, % at 12 µM | 0.02% of 300,000 active;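 active = lowest replicate activity score at least 50, where 100 means six control SD above control mean; inconclusive = lowest score under 50 but half or more replicates reach 50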;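 also: yeast exposed to compound for 9 h at 30 °C; higher score means more reporter readthrough which indicates perturbed polyadenylation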
# NALP1 yeast inh = NALP1 inhibition; S. cerevisiae NALP1/ASC/caspase-1 growth, X-gal OD620, 72 h; inhibition, % at 10 µM; 0.61% of 280,000 active; AID 2071; in the data active = inhibition mostly above about 24%, no sharp cut-off; inactive = mostly below about 32%
# NALP3 yeast inh = blocks the NALP3 inflammasome reconstituted in yeast. Yeast reconstituted NLRP3/ASC/caspase-1, beta-gal luminescence, 24 h. inhibition, % at 10 µM. 0.39% of 330,000 active;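 active = inhibition of 50% or more; inactive = inhibition below 50%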;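 also: plate controls were induced DMSO wells for no effect and uninduced yeast grown without galactose for full effect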
# Pemphigus Ab inh = blocks pemphigus antibody binding to human desmoglein-3 | AID 588358 | DSG3-coupled beads, scFv-anti-DSG3-GFP binding, flow cytometry; active compounds read low | 0.48% of 310,000 active | binding (percent of control), % at 10 µM;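 active = binding more than 3 SD below its plate's average and above zero; inconclusive = below that plate limit but binding exactly zero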;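 also: hits lower antibody fragment binding to DSG3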
# Target sequence (P32926 whole entry, looked up, the tested form may be a part): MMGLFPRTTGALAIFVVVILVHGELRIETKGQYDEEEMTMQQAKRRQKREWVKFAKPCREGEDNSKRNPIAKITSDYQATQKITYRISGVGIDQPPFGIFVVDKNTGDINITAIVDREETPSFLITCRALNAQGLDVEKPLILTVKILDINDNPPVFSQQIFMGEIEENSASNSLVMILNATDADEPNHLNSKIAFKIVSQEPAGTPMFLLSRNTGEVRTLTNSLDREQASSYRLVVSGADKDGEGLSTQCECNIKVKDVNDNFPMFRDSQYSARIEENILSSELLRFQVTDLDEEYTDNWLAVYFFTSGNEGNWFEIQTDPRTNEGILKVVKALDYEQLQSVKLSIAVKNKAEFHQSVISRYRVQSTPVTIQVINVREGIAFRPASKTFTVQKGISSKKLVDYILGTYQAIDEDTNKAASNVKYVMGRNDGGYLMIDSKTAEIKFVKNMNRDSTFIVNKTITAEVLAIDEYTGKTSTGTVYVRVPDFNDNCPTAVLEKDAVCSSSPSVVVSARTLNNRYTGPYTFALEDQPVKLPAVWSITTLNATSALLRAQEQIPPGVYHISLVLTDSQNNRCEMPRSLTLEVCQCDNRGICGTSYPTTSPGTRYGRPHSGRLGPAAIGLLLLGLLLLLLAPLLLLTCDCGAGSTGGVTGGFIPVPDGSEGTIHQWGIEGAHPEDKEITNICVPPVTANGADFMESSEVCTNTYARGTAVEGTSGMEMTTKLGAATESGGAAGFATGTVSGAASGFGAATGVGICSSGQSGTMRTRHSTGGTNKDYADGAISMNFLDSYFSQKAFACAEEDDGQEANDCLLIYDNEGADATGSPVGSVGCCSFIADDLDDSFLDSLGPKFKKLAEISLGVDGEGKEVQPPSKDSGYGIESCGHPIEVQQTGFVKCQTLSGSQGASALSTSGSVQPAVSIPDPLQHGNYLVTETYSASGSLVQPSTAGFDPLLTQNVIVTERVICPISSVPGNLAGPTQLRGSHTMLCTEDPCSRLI
# NALP3 yeast conf = NALP3 inhibition confirmation in yeast | shares compounds with NALP3 yeast inh | yeast expressing human NALP3, luminescence | 81% of 1,300 active | AID 435006 | inhibition, % at 10 µM; in the data active = inhibition above about 48%
# Casp1 ASC ctr = counter-screen for NALP3 inhibitors: yeast caspase-1-ASC. 66% of 1,000 active. shares compounds with NALP3 yeast inh. inhibition, % at 10 µM. yeast expressing Caspase-1-ASC, luminescence counter screen
# NALP3 retest = confirmation retest of NALP3 inhibitors in yeast; inhibition, % at 10 µM; shares compounds with NALP3 yeast inh; AID 488794; 53% of 1,000 active; yeast expressing human NALP3, luminescence read-out
# Starred values were filed as active, the others as inactive; ? = inconclusive; nt = no result given. Compounds with a hit are over-represented: about 4.6% of the library has one in this group of screens. Rule as the data show it, unless noted: active = inhibition above about 50%; inactive = the rest.
SMILES,ALR H2O2 inh,Arrestin-AP2 inh,PolyA inhibitor,NALP1 yeast inh,NALP3 yeast inh,Pemphigus Ab inh,NALP3 yeast conf,Casp1 ASC ctr,NALP3 retest
CS(=O)(=O)N(Cc1ccccc1)c1ccc(C(=O)NCc2cccnc2)cc1,-26,-3,3,6,-8,100,nt,nt,nt
COc1ccc2c(=O)c3ccccc3oc2c1,-2,-6,1,23,57*,99,68*,48,45
O=S(=O)(c1ccc(Br)s1)N1CCN(c2ccc(F)cc2)CC1,-27,-2,-26,-37,55*,100,65*,27,27
Cc1nn(-c2ccc(N3CCOCC3)nn2)c(C)c1CCC(=O)NCc1ccccc1,-1,-8,14,-8,-8,104,nt,nt,nt
CC1(C)[C@@H](O)CC[C@]2(C)C3C(O)C=C4[C@H]5C[C@@](C)(CO)CC[C@]5(C)CC[C@]4(C)[C@]3(C)CC[C@@H]12 (stereo partly specified),nt,19,-21,nt,62*,108,70*,64*,50*
COC(=O)c1ccc(Oc2ccc(S(=O)(=O)N3CCCCC3)cc2N)cc1,-6,1,-11,56*,88*,93,94*,93*,88*
CCSc1nsc(NC(=O)Nc2cccc(F)c2)n1,-3,-5,1,11,50*,112,78*,47,85*
C/C(=N/Nc1ncc(Br)cn1)c1ccc(Br)cc1,1,-7,-27,14,55*,110,70*,61*,52*
COCCn1c(SCC(=O)Nc2cc(C)on2)nc2c(c1=O)SC(C)C2 (stereo unspecified),nt,-23,-9,nt,14,101,nt,nt,nt
CCN(CC)c1ccc2nc3ccccc3[n+](CC)c2c1,-8,4,28,28,67*,91,73*,44,57*
O=C(CCC(=O)OCC(=O)c1cccc([N+](=O)[O-])c1)NC1CCCCC1,-6,8,-1,0,14,114,nt,nt,nt
COc1ccc([C@@H]2CC(=O)c3c(O)cc(O)cc3O2)cc1O,3,-14,nt,nt,9,112,nt,nt,nt
Cc1ccc(C)c(-n2nnnc2Sc2nnnn2-c2ccccc2)c1,-2,5,-12,nt,58*,108,74*,73*,62*
O=C(Nc1cccc(Cl)c1)c1cc(N=Nc2ccc([N+](=O)[O-])cc2Cl)ccc1O,1,2,8,-8,57*,102,86*,42,56*
NCCc1nnc(SCC(=O)Nc2ccc(Br)cc2)o1,98*,-2,-18,3,58*,95,70*,53*,49
COCCCn1nnnc1SCC(=O)Nc1nc2ccccc2s1,-16,0,11,-4,15,98,nt,nt,nt
CSCC[C@H]1COC[C@@H](Cc2ccccc2)N1c1ccccc1,nt,nt,nt,nt,nt,104,nt,nt,nt
Cc1nc2cc(NC(=O)c3ccc(Br)s3)ccc2s1,-2,8,-21,9,51*,109,69*,44,41
O=C(COC(=O)CCS(=O)(=O)c1ccc(F)cc1)NC1CCCCC1,30,-1,nt,nt,7,nt,nt,nt,nt
c1ccc2c(c1)CSc1ccccc1N2,98*,8,-18,nt,53*,107,30,nt,nt
Cc1ccc(Cl)cc1N1CCN(C(=O)CCS(=O)(=O)c2ccc3c(c2)NC(=O)CO3)CC1,2,1,0,-1,3,102,nt,nt,nt
O=C(NC(Nc1nc2ccc([N+](=O)[O-])cc2s1)(C(F)(F)F)C(F)(F)F)c1ccccc1Cl,-2,2,-23,105*,74*,83,94*,87*,94*
CC(OC(=O)/C=C/c1ccccc1)C(=O)N1CCc2ccccc21 (stereo unspecified),11,5,1,nt,13,104,nt,nt,nt
Cc1ccc2sc(NC(=O)CSc3nc(C)cc(C)c3C#N)nc2c1,-2,-8,5,13,51*,105,41,11,17
CC1Sc2ccc(C(=O)OCc3ccccc3Cl)cc2NC1=O (stereo unspecified),-5,7,-1,nt,22,99,nt,nt,nt
SMILES,ALR H2O2 inh,Arrestin-AP2 inh,PolyA inhibitor,NALP1 yeast inh,NALP3 yeast inh,Pemphigus Ab inh,NALP3 yeast conf,Casp1 ASC ctr,NALP3 retest
Cc1ccc(N/N=C(\C#N)C(N)=S)cc1C,nt,5,5,11,67*,94,56*,42,41
COc1cc(OC)c(NC(=O)CCNS(=O)(=O)c2ccc3c(c2)CC(C)N3C(C)=O)cc1Cl (stereo unspecified),-21,9,3,-13,15,109,nt,nt,nt
CCN1C(=O)CC(N2CCN(c3ccc(OC)cc3)CC2)C1=O (stereo unspecified),58,1,6,15,6,nt,nt,nt,nt
O=S(=O)(c1ccc(Br)s1)N1CCN(CCc2ccccc2)CC1,-2,7,nt,nt,61*,90,63*,34,28
c1ccc(CSc2ccc(-c3ccccn3)nn2)cc1,-6,2,-21,-9,36,nt,nt,nt,nt
Cc1ccc2sc(N(CCCN(C)C)C(=O)CCS(=O)(=O)c3ccccc3)nc2c1C,98*,20,-7,84*,53*,120,77*,66*,54*
N#Cc1ccccc1S(=O)(=O)N1CCC(C(=O)NCc2ccccc2CN2CCCC2)CC1,1,17,nt,nt,0,105,nt,nt,nt
O=C(Nc1nccs1)c1ccc(Cl)s1,-67,16,-21,1,51*,109,70*,60*,50
CN(C)CCCNC(=O)c1cc(C(=O)c2cccc(Cl)c2Cl)c[nH]1,-4,9,23,16,27,93,nt,nt,nt
O=C(O)CCCC(=O)N1CCN(c2cccc(Cl)c2)CC1,-6,4,2,3,6,107,nt,nt,nt
O=C(CCCCCN1C(=O)c2ccccc2C1=O)NC1CCCC1,3,4,3,12,12,nt,nt,nt,nt
COC(=O)c1cc(OC(=O)CCc2ccc(OC)c(OC)c2)cc(C(=O)OC)c1,nt,4,-2,17,16,nt,nt,nt,nt
Clc1ccc(-n2nnnc2Sc2ncnc3sccc23)cc1,16,-6,-26,nt,64*,110,74*,94*,76*
O=C(O)CCc1ccc(-c2ccc(Br)cc2)n1-c1ccc(O)cc1,58,41,24,16,17,101,nt,nt,nt
COc1ccc(-c2cc(-c3ccc(Cl)cc3)c(C#N)c(SCC(=O)O)n2)cc1,-3,-7,17,10,25,125,nt,nt,nt
O=[N+]([O-])c1cc2c(cc1/C=N/n1c(-c3ccccn3)n[nH]c1=S)OCO2,21,-1,3,14,nt,100,nt,nt,nt
COc1cc(NC(=O)c2ccccc2)c(OC)cc1NC(=O)CN1C(=O)N(C)C2(CCCCC2)C1=O,nt,-5,nt,nt,15,97,nt,nt,nt
O=C(Nc1ccc2oc(-c3ccccc3)nc2c1)c1ccco1,8,1,17,75,77*,96,17,nt,nt
